ChEMBL document CHEMBL3734683, “Synthesis and pharmacological screening of a large library of 1,3,4-thiadiazolines as innovative therapeutic tools for the treatment of prostate cancer and melanoma” (2015)
Activity calls are given as the source filed them. The rule behind the calls is not given here.

Columns and labels:
PC-3 [1] = assay: Antiproliferative activity against human PC3 cells assessed as reduction in cell viability at 0.5 to 100 uM after 72 hrs by MTT assay; type: functional, cell-based
How it was run: (§1)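 Cells plated, compound added after 24 h (DMSO dilution into culture medium), in triplicate; after 72 h, MTT added for 4 h. Controls were cells in medium alone; blanks were medium-only wells. Viability expressed as percent of viable cells versus control, mean of at least three independent assays.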

[2] = Cytotoxicity against human PC3 cells assessed as cell viability at 100 nM after 72 hrs by tryphan blue staining-based microscopy (reference value: 95 to 98 %); type: functional; settings: PC-3, 72 h, read-out: Activity
SK-MEL-5 [3] = assay: Antiproliferative activity against human SK-MEL-5 cells assessed as reduction in cell viability at 5 to 50 uM after 72 hrs by MTT assay; type: functional, cell-based; how it was run: as §1
SK-MEL-28 [4] = assay: Antiproliferative activity against human SK-MEL-28 cells assessed as reduction in cell viability at 5 to 50 uM after 72 hrs by MTT assay; type: functional, cell-based; how it was run: as §1
SK-MEL-28 [5] = assay: Cell cycle arrest in human SK-MEL-28 cells assessed as accumulation at G2/M phase at 5 uM after 24 hrs by propidium iodide staining-based FACS analysis; type: functional
SK-MEL-28 [6] = assay: Reduction in cyclin D1 mRNA expression in human SK-MEL-28 cells at 5 uM after 24 hrs by RT-PCR analysis relative to control
SK-MEL-5 [7] = assay: Cell cycle arrest in human SK-MEL-5 cells assessed as accumulation at G2/M phase at 5 uM after 24 hrs by propidium iodide staining-based FACS analysis; type: functional
SK-MEL-5 [8] = assay: Reduction in cyclin D1 protein level in human SK-MEL-5 cells at 5 uM after 24 hrs by RT-PCR analysis relative to control; type: functional, cell-based
[9] = Cell cycle arrest in human PC3 cells assessed as accumulation of cells with 4N DNA at 5 uM after 96 hrs by propidium iodide staining-based FACS analysis; type: functional; settings: PC-3
PC-3 [10] = assay: Reduction in cyclin D1 protein level in human PC3 cells at 5 uM after 24 hrs by RT-PCR analysis relative to control; type: functional, cell-based
[11] = Cell cycle arrest in human PC3 cells assessed as accumulation at G2/M phase at 5 uM after 24 hrs by propidium iodide staining-based FACS analysis; type: functional; settings: PC-3
SK-MEL-28 [12] = assay: Cell cycle arrest in human SK-MEL-28 cells assessed as accumulation of cells with 4N DNA at 5 uM after 96 hrs by propidium iodide staining-based FACS analysis; type: functional
[13] = Cytotoxicity against human PC3 cells assessed as cell viability at 5 uM after 72 hrs by tryphan blue staining based microscopy (reference value: 95 to 98 %); type: functional; settings: PC-3, 72 h, read-out: Activity
SK-MEL-5 [14] = assay: Cell cycle arrest in human SK-MEL-5 cells assessed as accumulation of cells with 4N DNA at 5 uM after 96 hrs by propidium iodide staining-based FACS analysis; type: functional

In the case of `CC(=O)NC1=NN(C(C)=O)C(C)(c2ccccn2)S1` (stereo not given), the Activity (PC-3 [1]) is reported as “Active”.

`CC(=O)O[C@@]12CO[C@@H]1C[C@H](O)[C@@]1(C)C(=O)[C@H](O)C3=C(C)[C@@H](OC(=O)[C@H](O)[C@@H](NC(=O)OC(C)(C)C)c4ccccc4)C[C@@](O)([C@@H](OC(=O)c4ccccc4)[C@H]21)C3(C)C` [DOCETAXEL ANHYDROUS] showed a viability at 0.1 µM [2] of 32%.

In the case of `CC(=O)NC1=NN(C(C)=O)C(C)(c2cc(F)ccc2F)S1` (stereo not given), the Activity (PC-3 [1]) is reported as “Active”.

In the case of `CC1(c2ccccc2)SC(NC(=O)C(Cl)Cl)=NN1C(=O)C(Cl)Cl` (stereo not given), the Activity (PC-3 [1]) is reported as “Active”, the Activity (SK-MEL-5 [3]) is reported as “Active” and the Activity (SK-MEL-28 [4]) is reported as “Active”.

With `CC(=O)NC1=NN(C(C)=O)C(C)(c2cccs2)S1` (stereo not given) the Activity (PC-3 [1]) was “Active”.

With `C=CCCC1(C)SC(NC(=O)CC)=NN1C(=O)CC` (stereo not given) the Activity (SK-MEL-5 [3]) was “Active” and the Activity (SK-MEL-28 [4]) was “Active”.

With `CC(=O)NC1=NN(C(C)=O)C(C)(c2ccc(OC(C)=O)cc2)S1` (stereo not given) the Activity (PC-3 [1]) was “Active”.

For `CCCCC1(CC)SC(NC(=O)CC)=NN1C(=O)CC` (stereo not given), the Activity (PC-3 [1]) was “Active”.

In the case of `CC(=O)NC1=NN(C(C)=O)C(C)(c2cccnc2)S1` (stereo not given), the Activity (SK-MEL-5 [3]) is reported as “Active” and the Activity (SK-MEL-28 [4]) is reported as “Active”.

In the case of `CC(=O)NC1=NN(C(C)=O)C(C)(c2ccccc2)S1` (stereo not given), the Activity (SK-MEL-28 [5]) is reported as “Active”, the Activity (SK-MEL-28 [6]) is reported as “Active” and the Activity (SK-MEL-5 [7]) is reported as “Active”. For the same compound, the Activity (SK-MEL-5 [8]) was “Active”, the Activity (PC-3 [1]) was “Active” and the Activity (SK-MEL-5 [3]) was “Active”. The Activity [9] was “Active”, the Activity (PC-3 [10]) was “Active” and the Activity [11] was “Active”. For the same compound, the Activity (SK-MEL-28 [12]) was “Active”, the Activity (SK-MEL-28 [4]) was “Active” and the viability at 5 µM [13] was 25%. For the same compound, the Activity (SK-MEL-5 [14]) was “Active”.

For `CCC1(c2ccccc2)SC(NC(C)=O)=NN1C(C)=O` (stereo not given), the Activity (SK-MEL-28 [5]) was “Active”, the Activity (SK-MEL-28 [6]) was “Active” and the Activity (SK-MEL-5 [7]) was “Active”. The Activity (SK-MEL-5 [8]) was “Active”, the Activity (PC-3 [1]) was “Active” and the Activity (SK-MEL-5 [3]) was “Active”. The Activity [9] was “Active”, the Activity (PC-3 [10]) was “Active” and the Activity [11] was “Active”. For the same compound, the Activity (SK-MEL-28 [12]) was “Active”, the Activity (SK-MEL-28 [4]) was “Active” and the viability at 5 µM [13] was 18%. The Activity (SK-MEL-5 [14]) was “Active”.

For `CCC(=O)NC1=NN(C(=O)CC)C(CC)(c2ccccc2)S1` (stereo not given), the Activity (PC-3 [1]) was “Active”.
